High-throughput results deposited in PubChem BioAssay by several laboratories.
Rows were chosen to be rich in hits. Some 4% of all compounds tested hit in one or more screens of this group.
KCNQ1 pot: potentiators or activators of KCNQ1 channel, primary screen, cell-based, thallium flux, high-throughput; 310,000 tested, 0.35% active; B-score at 10 µM; CHO-K1 KCNQ1, thallium flux FluxOR fluorescence; hits give high values;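 active = fluorescence ratio B-score, a plate-corrected score, at least three library SD, with initial intensity B-score within 5 SD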
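Material: CHO-K1 cells stably expressing KCNQ1. Medium: assay buffer for compound exposure, DMSO matched across wells. Reagent: K+/Tl+ depolarizing stimulus. Compound dosing: single-concentration screen. Times: 37 °C overnight plating, 90-min dark dye load, 20-min compound pretreatment. Technique: FluxOR Tl+ flux fluorescence.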
KCNK9 block: KCNK9 potassium channel inhibitors, primary screen, HEK293 cells, thallium flux. Potassium channel subfamily K member 9 (Homo sapiens), Q9NPC2. AID 488922, 2010. B-score at 10 µM. 310,000 tested, 1.2% active. FluxOR thallium flux fluorescence; hits give low values;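 active = ratio B-score over 3 SD below the library mean, with starting fluorescence within 5 SD of its mean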;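 note: negative B-score means less thallium flux so channel inhibition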
KCNQ1 inh: inhibitors of human KCNQ1 channel, primary screen, cell-based, thallium flux, high-throughput. Potassium voltage-gated channel subfamily KQT member 1 (Homo sapiens), P51787. CHO-K1 KCNQ1, FluxOR thallium flux fluorescence; hits give high values. B-score at 10 µM. 310,000 tested, 1.3% active. AID 2642, 2010;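 active = compounds whose thallium flux B-score, printed positive for inhibition, exceeds three library SD while starting fluorescence stays within three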;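 note: channel opened by potassium depolarization with thallium stimulus after 20 min compound exposure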
PHOSPHO1 block: PubChem AID 1565; Phosphoethanolamine/phosphocholine phosphatase (Homo sapiens), Q8TCT1; recombinant PHOSPHO1, absorbance phosphatase assay; 290,000 tested, 1.1% active; inhibition, % at 13.3 µM; in the data active = inhibition above about 60%
hERG rescue: hERG rescue from dofetilide block, primary screen, cell-based, CHO-hERG, FluxOR thallium flux, dofetilide IC70; Voltage-gated inwardly rectifying potassium channel KCNH2 (Homo sapiens), Q12809; dofetilide IC70 present; activation (rescue from dofetilide block), less the hit threshold, % at 10 µM; 310,000 tested, 0.51% active; AID 1511, 2009;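 active = activation above the mean of controls blocked by dofetilide plus 5 SD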;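 note: thallium influx through hERG after potassium depolarization seen as dye fluorescence rise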
Target sequence (Q12809 whole entry, looked up): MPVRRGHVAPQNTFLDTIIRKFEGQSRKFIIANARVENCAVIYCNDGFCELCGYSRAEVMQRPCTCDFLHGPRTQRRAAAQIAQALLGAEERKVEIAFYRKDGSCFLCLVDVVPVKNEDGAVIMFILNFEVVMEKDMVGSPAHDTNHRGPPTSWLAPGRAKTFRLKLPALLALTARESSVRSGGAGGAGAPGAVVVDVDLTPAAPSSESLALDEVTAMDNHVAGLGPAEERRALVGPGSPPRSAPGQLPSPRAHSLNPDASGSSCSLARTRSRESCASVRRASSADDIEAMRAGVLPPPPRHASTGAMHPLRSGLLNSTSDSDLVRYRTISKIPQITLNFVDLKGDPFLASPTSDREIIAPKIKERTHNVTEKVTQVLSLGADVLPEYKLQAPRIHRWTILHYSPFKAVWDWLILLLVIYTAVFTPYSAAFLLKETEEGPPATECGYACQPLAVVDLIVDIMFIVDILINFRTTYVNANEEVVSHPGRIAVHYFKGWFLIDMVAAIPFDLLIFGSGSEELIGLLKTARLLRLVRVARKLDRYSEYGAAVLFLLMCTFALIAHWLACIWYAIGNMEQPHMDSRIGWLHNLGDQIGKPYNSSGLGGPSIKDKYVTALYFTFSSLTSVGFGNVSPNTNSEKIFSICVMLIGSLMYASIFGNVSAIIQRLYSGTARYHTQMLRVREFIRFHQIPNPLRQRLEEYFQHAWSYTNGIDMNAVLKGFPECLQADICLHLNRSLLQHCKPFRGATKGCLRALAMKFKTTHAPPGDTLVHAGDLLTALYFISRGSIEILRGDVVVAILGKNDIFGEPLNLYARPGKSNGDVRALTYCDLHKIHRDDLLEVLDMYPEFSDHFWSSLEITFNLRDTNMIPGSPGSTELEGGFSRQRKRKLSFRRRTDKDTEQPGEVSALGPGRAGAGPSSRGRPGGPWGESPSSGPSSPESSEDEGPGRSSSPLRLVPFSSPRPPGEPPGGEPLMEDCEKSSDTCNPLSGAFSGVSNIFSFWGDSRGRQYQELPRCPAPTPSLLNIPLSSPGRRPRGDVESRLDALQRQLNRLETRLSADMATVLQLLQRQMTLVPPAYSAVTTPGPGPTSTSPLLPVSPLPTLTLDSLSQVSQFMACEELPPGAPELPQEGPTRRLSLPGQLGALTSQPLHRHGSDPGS
KCNK3 inh: human KCNK3 channel inhibitors, primary screen, CHO cells, FluxOR thallium flux, B-score | Potassium channel subfamily K member 3 (Homo sapiens), O14649 | FluxOR fluorescence; hits give low values | B-score at 10 µM | 340,000 tested, 0.84% active | AID 602410, 2012;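 active = B-score under library mean minus 4 SD, starting fluorescence ratio at most library mean plus 5 SD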;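 note: more negative B-score means stronger inhibition of thallium flux through KCNK3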
KCNK9 inh conf: KCNK9 potassium channel inhibitors, confirmation, HEK293 cells, thallium flux, duplicate; shares compounds with KCNK9 block; FluxOR thallium flux fluorescence; inhibition, % at 10 µM; 4,900 tested, 43% active;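 active = thallium signal inhibited by more than 5 SD of the compound-free buffer control wells, on both duplicate plates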
Kir21 sel: mouse Kir2.1 channel inhibition, confirmation, selectivity assay for KCNK9 modulator project, cell-based, HEK293, thallium flux. inhibition, % at 10 µM. shares compounds with KCNK9 block. Kir2.1 cells, FluxOR thallium flux fluorescence. AID 492993, 2010. 4,900 tested, 4% active;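 active = thallium signal drop more than 5 SD beyond the mean of the no-compound control wells, seen in both duplicate plates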;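 note: signal is fluorescence rise after thallium addition divided by baseline fluorescence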
KCNK9 uninduced: thallium flux in non-induced HEK293 cells, confirmation, counter-screen for KCNK9 inhibitor project, cell-based, second counter screen, non-induced KCNK9-HEK293; AID 492997, 2010; shares compounds with KCNK9 block; 4,900 tested, 40% active; inhibition, % at 10 µM; FluxOR thallium flux;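 active = thallium signal drop beyond 5 SD of the untreated control mean, on both duplicate plates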
Large screens that a line does not name were inactive (follow-up assays come after a bar, where shown).

Cc1ccsc1C(=O)C1CCCN(Cc2cc(F)ccc2-n2cccn2)C1 (stereo unspecified)	none | KCNK9 inh conf inactive | Kir21 sel inactive | KCNK9 uninduced inactive
CCn1nc(C)c(CN2CCC(C(=O)Nc3cccc(-c4cccc(F)c4)c3)CC2)c1C	none
CCC(=O)N(CCC(c1ccc(C)cc1)c1ccco1)Cc1ccco1 (stereo unspecified)	KCNK9 block -16 | KCNK9 inh conf 68% | Kir21 sel inactive | KCNK9 uninduced 46%
COc1ccc(-c2csc3nc(-c4ccccc4OC)oc(=O)c23)cc1	KCNK9 block -11 | KCNK9 inh conf 72% | Kir21 sel inactive | KCNK9 uninduced inactive
Cc1ccc(NC(=O)c2ncn(CCCNCCCc3ccccc3)n2)cc1C	none (no result: KCNQ1 pot, KCNK9 block, KCNQ1 inh, PHOSPHO1 block, hERG rescue)
Cn1cc(/C=N/n2cnc3sc4c(c3c2=O)CCCC4)c2ccccc21	PHOSPHO1 block 62 | KCNK9 inh conf inactive | Kir21 sel inactive | KCNK9 uninduced inactive
O=C(N/N=C/c1ccc2c(c1)OCO2)c1ccc(COCC(F)(F)C(F)F)cc1	none
O=C(COC(=O)c1ccccc1Br)NC(=O)NCc1ccccc1	none (no result: KCNQ1 pot, KCNK9 block, KCNQ1 inh, PHOSPHO1 block, hERG rescue)
O=C(NCc1ccccc1)N1CCC(c2nc3ccccc3[nH]2)CC1	none
C=CCn1c(-c2csc(-c3ccccc3)n2)n[nH]c1=S	none
CNS(=O)(=O)c1cccc(C(=O)OCc2cc(Cl)cc3c2OCOC3)c1	KCNK9 block -13 | KCNK9 inh conf 48% | Kir21 sel inactive | KCNK9 uninduced inactive
CCc1nnc(NS(=O)(=O)c2ccc(NCc3cc(Cl)ccc3O)cc2)s1	none | KCNK9 inh conf inactive | Kir21 sel inactive | KCNK9 uninduced inactive
CC(=O)N1N=C(c2ccc(C)cc2)OC1c1ccc(Br)cc1 (stereo unspecified)	none
c1ccc2c(c1)ncn2CCCOc1ccc2c(c1)CCC2	none | KCNK9 inh conf inactive | Kir21 sel inactive | KCNK9 uninduced inactive
CCN(CC)c1ccc(-c2nn3c(-c4ccccc4OC)nnc3s2)cc1	KCNK9 block -14 | KCNK9 inh conf 43% | Kir21 sel inactive | KCNK9 uninduced inactive
CSc1ccc(S(=O)(=O)Nc2ccc(S(=O)(=O)Nc3ccc(C)cc3)cc2)cc1	none
COc1ccc(C)c2sc(NNC(=O)COc3ccccc3)nc12	none (no result: KCNK3 inh)
C=C(C)Cn1c(C)cc(C)c(S(=O)(=O)c2cccc(C)c2)c1=O	KCNK9 block -8.4 | KCNK9 inh conf 54% | Kir21 sel 44% | KCNK9 uninduced 44%
COc1ccc(OC)c(S(=O)(=O)N2CCC(C(=O)Nc3cc(C)ccc3C)CC2)c1	KCNK9 block -10.3 | KCNK9 inh conf inactive | Kir21 sel inactive | KCNK9 uninduced inactive
CC1CC(C)CN(C(=O)CSc2nc(Cc3cccs3)nc3ccccc23)C1 (stereo unspecified)	none | KCNK9 inh conf inactive | Kir21 sel inactive | KCNK9 uninduced 24%
FC(F)(F)c1ccccc1CN1CCN(C2CCCCCC2)CC1	none
CCOc1ccc(S(=O)(=O)N2CCCCCC2)cc1	none
Cc1ccc(SCCN2CCN(CC(C)C)CCC2=O)cc1	none | KCNK9 inh conf inactive | Kir21 sel inactive | KCNK9 uninduced inactive
O=C(Nc1c(Cl)cccc1Cl)c1ccc(-c2ccccc2)cc1	KCNK9 block -8.5 | KCNK9 inh conf 34% | Kir21 sel inactive | KCNK9 uninduced inactive
O=C(N/N=C/c1cc(Br)cc(Br)c1O)c1cccc(S(=O)(=O)N2CCOCC2)c1	KCNK9 block -8.5 | KCNK9 inh conf 59% | Kir21 sel inactive | KCNK9 uninduced 68%
N#CC1CCN(c2ncccc2[N+](=O)[O-])CC1	none
O=C(c1cccs1)c1no[n+]([O-])c1C(=O)c1cccs1	KCNK9 block -11, KCNQ1 inh 9 | KCNK9 inh conf 44% | Kir21 sel 36% | KCNK9 uninduced 52%
CCOC(=O)C1CCCN(CC(O)COCc2ccccc2OC)C1 (stereo unspecified)	none | KCNK9 inh conf inactive | Kir21 sel inactive | KCNK9 uninduced inactive
O=C(Cc1ccc(NC(=O)C2CCN(C(=O)C3CC3)CC2)cc1)Nc1cccc(C(=O)N2CCCC2)c1	none (no result: KCNQ1 pot, KCNK9 block, KCNQ1 inh, PHOSPHO1 block, hERG rescue)
Cc1ccc2c(c1)N(CCC(=O)NC1CCCCC1)C(=O)CO2	none | KCNK9 inh conf inactive | Kir21 sel inactive | KCNK9 uninduced inactive
O=C(NCC(c1cccs1)N1CCc2ccccc21)c1ccccc1 (stereo unspecified)	none (no result: PHOSPHO1 block)
Cc1ccccc1OCC(=O)NCC(C)(C)N1CCOCC1	none (no result: PHOSPHO1 block)
O=C(Nc1ccccn1)c1c(O)c2cccc3c2n(c1=O)CCC3	none
O=C1CC(c2ccco2)CC(O)=C1C=Nc1cc(Cl)ccc1Cl (stereo unspecified)	none
CCOC(=O)C(C)Sc1nc2c(c(-c3cccs3)c1C#N)CCC2 (stereo unspecified)	none | KCNK9 inh conf inactive | Kir21 sel inactive | KCNK9 uninduced inactive
CC(C)(C)c1ccc(OCCCn2ccnc2)cc1	none
Cc1ccc(NC(C#N)c2ccccc2OCc2ccccc2)cc1 (stereo unspecified)	none
N#C/C(=C\c1cn[nH]c1-c1ccccc1)C(=O)NC1CCCCCC1	none | KCNK9 inh conf inactive | Kir21 sel inactive | KCNK9 uninduced inactive
COc1ccccc1-c1nn2c(-c3ccccc3Cl)nnc2s1	none (no result: KCNQ1 pot, KCNK9 block, KCNQ1 inh, hERG rescue, KCNK3 inh)
CCSc1nc2ccccc2n1C(=O)c1ccc(S(=O)(=O)N2CCCCCC2)cc1	none | KCNK9 inh conf inactive | Kir21 sel inactive | KCNK9 uninduced inactive
O=C(NCCCN1CCOCC1)c1cc(C(=O)C2CCCCC2)c[nH]1	none
Cn1c(SCc2ccc(Cl)cc2Cl)nc(C(F)(F)F)cc1=O	none
O=C(C[C@H]1C[C@H](C(=O)N2CCOCC2)[C@@]2(CCC3CCCC3)c3[nH]c4ccc(Cl)cc4c3CCN2C1=O)NCC12CC3CC(CC(C3)C1)C2	none (no result: KCNQ1 pot, KCNK9 block, KCNQ1 inh, PHOSPHO1 block, hERG rescue)
